A short description of assay [1]: Her2 expression decrease, cell viability multiplex – SKBR3 breast tumor cells, AlphaScreen, ATP viability, primary screen (AID 461;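 active means Her2 level under about 52% in both replicate screens, with viability over 70% of control, limit read from the data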;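 on Her2 level: lower value means less Her2 protein in the cells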;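 on viability: percent of carrier control wells set as 100% viability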). The conditions noted are these: SKBR3 Her2 protein level, 18-24 h, measured here: SKBR3 viability, ATP luminescence, at 10 µM. Background: In Alpha technology, singlet oxygen from a donor bead excites a nearby acceptor bead.
Assay [2] addresses Receptor tyrosine-protein kinase erbB-2 (Homo sapiens) (UniProt P04626). The description is as above. The note with it: 18-24 h, at 10 µM, stronger effect = lower value.
Assay [3] can be described thus: reduced viability of SK-BR-3 breast cancer cells – cell-based, 24 h, human, pilot screen (AID 572;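 active means viability at or below 10% of carrier control in both of two separate runs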;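 further: compound exposure lasted between 18 and 24 h rather than exactly 24 h; 100% = carrier-treated control wells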). The conditions noted are these: SK-BR-3 viability, CellTiter-Glo luminescence, at 10 µM, stronger effect = lower value.
The nature of assay [4]: HUVEC growth inhibition – cell-based, human, primary screen (AID 575;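 active means viability at or below 30% in both replicate assays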;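 further: 100% = median of untreated cell wells with 0.1% DMSO on each plate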). The note with it: HUVEC proliferation, CellTiter-Glo luminescence, 72 h; at 10 µM; stronger effect = lower value. In short, it runs like this:
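Test system: primary human umbilical vein endothelial cells. Quantity: 1250 cells/well. Compound: single 10 µM dose, 0.1% DMSO, from 5x medium stock. Timing: 72 h treatment at 37 °C. Detection: ATP-based CellTiter-Glo luminescent read. Benchmarks: vehicle and MePR control wells. Format: 384-well plates coated with collagen.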
In general terms: In ATP-based viability assays light output follows the ATP content of the culture.

Assay [5] in a line: H69AR cell proliferation blockers – human, duplicate replicates, primary screen (AID 580;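 active means viability at or under a set limit in both replicates, limit being median viability minus 3 SD, cut at about 48% in these data, passing the limit was not always enough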;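 further: 100% = mean luminescence of untreated wells and 0% = no signal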). The note with it: H69AR lung tumor cells viability, ATP luminescence, 72 h; at 10 µM; stronger effect = lower value.
The nature of assay [6]: MRP1 drug-resistance reversers in H69AR cells – cell-based, doxorubicin co-treatment, pilot screen (AID 601). The conditions noted are these: CellTiter-Glo, 72 h, at 10 µM; for differential viability (reversal): stronger effect = higher value.
Assay [7] in a line: yeast transport mutant growth inhibition pilot in 384-well plates, post-Golgi transport modulator project (AID 636; in the data active means inhibition above about 31%). The conditions noted are these: absorbance 615 nm, about 18 h, stronger effect = higher value.
The nature of assay [8]: growth suppression of yeast trafficking mutant, preliminary HTS, modulators of trafficking downstream of Golgi apparatus project, 1536-format plate, OD 615 nm (AID 637; in the data active means inhibition above about 30%). The conditions noted are these: yeast transport mutant growth, absorbance 615 nm, 18 h; stronger effect = higher value.
Setting [9] is: H69AR cells + 2 uM doxorubicin, measured here: viability with 2 uM doxorubicin, stronger effect = lower value.
The mark [10] stands for this setting: H69AR cells, compound alone cytotoxicity.

Calls of active or inactive are those of the source.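 How the source made its calls, unless noted: active means viability loss from added drug above about 55%, and viability with drug at most 40%, in both replicates (limit read from the data, passing the limit was not always enough); inconclusive means both conditions met in only one replicate; inactive means neither replicate meets both conditions.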

Chain of Receptor tyrosine-protein kinase erbB-2 (Homo sapiens) (P04626 whole entry, looked up): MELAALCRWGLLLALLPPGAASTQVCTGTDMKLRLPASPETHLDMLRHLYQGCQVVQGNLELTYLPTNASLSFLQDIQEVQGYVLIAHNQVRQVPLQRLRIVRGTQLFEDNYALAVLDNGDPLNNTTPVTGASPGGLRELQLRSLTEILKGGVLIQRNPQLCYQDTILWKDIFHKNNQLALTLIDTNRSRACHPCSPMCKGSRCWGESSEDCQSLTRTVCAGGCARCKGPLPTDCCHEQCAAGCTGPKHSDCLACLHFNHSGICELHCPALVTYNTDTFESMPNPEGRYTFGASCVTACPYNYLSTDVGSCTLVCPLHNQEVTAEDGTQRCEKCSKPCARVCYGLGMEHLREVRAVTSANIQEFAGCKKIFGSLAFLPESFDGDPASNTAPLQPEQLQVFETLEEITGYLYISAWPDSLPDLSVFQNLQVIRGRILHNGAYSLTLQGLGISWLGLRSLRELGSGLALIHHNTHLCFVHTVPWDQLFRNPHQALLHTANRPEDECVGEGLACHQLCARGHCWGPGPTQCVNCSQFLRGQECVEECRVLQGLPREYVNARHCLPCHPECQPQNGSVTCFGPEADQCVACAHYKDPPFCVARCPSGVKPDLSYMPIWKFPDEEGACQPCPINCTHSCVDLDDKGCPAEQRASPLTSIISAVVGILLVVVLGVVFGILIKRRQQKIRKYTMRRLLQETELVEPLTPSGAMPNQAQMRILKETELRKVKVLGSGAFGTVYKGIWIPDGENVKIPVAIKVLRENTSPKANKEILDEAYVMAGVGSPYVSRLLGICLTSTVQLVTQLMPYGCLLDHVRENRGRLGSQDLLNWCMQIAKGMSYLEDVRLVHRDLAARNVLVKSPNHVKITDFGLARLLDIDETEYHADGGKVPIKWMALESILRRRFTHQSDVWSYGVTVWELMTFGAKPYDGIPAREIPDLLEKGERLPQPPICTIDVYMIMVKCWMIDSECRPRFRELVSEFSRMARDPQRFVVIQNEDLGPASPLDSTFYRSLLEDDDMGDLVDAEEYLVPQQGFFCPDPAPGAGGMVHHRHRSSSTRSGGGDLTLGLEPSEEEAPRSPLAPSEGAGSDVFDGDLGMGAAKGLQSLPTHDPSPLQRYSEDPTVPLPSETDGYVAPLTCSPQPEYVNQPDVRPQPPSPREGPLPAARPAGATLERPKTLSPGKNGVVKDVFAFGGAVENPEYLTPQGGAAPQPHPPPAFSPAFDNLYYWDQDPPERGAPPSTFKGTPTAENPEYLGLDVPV

A word on the viability: it is a read-out of living cells in per cent, often relative to untreated cells. Usually inhibition stands for the drop in the measured response relative to a control, in per cent. For the compound `O=C(O)[C@@H]1CCCN1c1ncnc2sc3c(c12)CCC3`, the viability in assay [1] is 128%; in assay [3], 128% (inactive); in assay [4] it was 98.3% (inactive); in assay [5], 106% (inactive); in assay [6] (setting [9]) it was 102%; in assay [6] (setting [10]), 106%. In addition, the Her2 level in assay [2] is 100% (inactive). Besides, the differential viability (reversal) in assay [6] (H69AR cells + 2 uM doxorubicin) is 3.99% (inactive). For the same compound, the inhibition is -6.8% (inactive) in assay [7] and 0.32% (inactive) in assay [8].
For the compound `COC(=O)CSc1nc2ncc(Cl)cc2[nH]1`, the viability is 101% in assay [1]; 101% (inactive) in assay [3]; 89.3% (inactive) in assay [4]; 89.8% (inactive) in assay [5]; 88.7% in assay [6] (setting [9]); 89.8% in assay [6] (setting [10]). Moreover, in assay [2], the Her2 level was 92.5% (inactive). In addition, the differential viability (reversal) in assay [6] (H69AR cells + 2 uM doxorubicin) was 1.08% (inactive). For the same compound, the inhibition is -5.06% (inactive) in assay [7] and 1.15% (inactive) in assay [8].
Consider `O=C(C1CCCCC1)N1CCC(c2nc3c(nnn3Cc3c(F)cccc3Cl)c(=O)[nH]2)CC1`, for which the viability is 87.5% in assay [1]; 87.5% (inactive) in assay [3]; 85.2% (inactive) in assay [4]; 71.3% (inactive) in assay [5]; 22.9% in assay [6] (setting [9]); 71.3% in assay [6] (setting [10]). The Her2 level in assay [2] is 96.5% (inactive). Further, the differential viability (reversal) in assay [6] (H69AR cells + 2 uM doxorubicin) was 48.4% (inactive). Moreover, the inhibition in assay [7] was -3.77% (inactive); in assay [8] it was -6.39% (inactive).
In the case of `CCCCN(CC)S(=O)(=O)c1ccc2c(c1)CCCN2C(C)=O`, the viability is 88% in assay [1]; 88% (inactive) in assay [3]; 88.9% (inactive) in assay [4]; 104% (inactive) in assay [5]; 103% in assay [6] (setting [9]); 104% in assay [6] (setting [10]). Moreover, the Her2 level in assay [2] is 79.5% (inactive). Further, the differential viability (reversal) in assay [6] (H69AR cells + 2 uM doxorubicin) was 0.71% (inactive). Further, the inhibition was -2.37% (inactive) in assay [7] and 0.48% (inactive) in assay [8].
As for `COc1cccc(N2CCN(Cc3cccnc3)CC2)c1`, the viability was 81.5% in assay [1]; 81.5% (inactive) in assay [3]; 93% (inactive) in assay [4]; 87.8% (inactive) in assay [5]; 95.4% in assay [6] (setting [9]); 87.8% in assay [6] (setting [10]). Besides, the Her2 level in assay [2] is 97.5% (inactive). Further, in assay [6] (H69AR cells + 2 uM doxorubicin), the differential viability (reversal) was -7.62% (inactive). Besides, the results for the inhibition in assay [7] and in assay [8] were -0.38% (inactive) and 3.33% (inactive), respectively.
Consider `Cc1cccc(NS(=O)(=O)c2cc(C(=O)OCC(=O)Nc3cc(C)on3)ccc2C)c1`, for which the viability in assay [1] is 93%; in assay [3], 93% (inactive); in assay [4] it was 77.7% (inactive); in assay [5], 112% (inactive); in assay [6] (setting [9]), 102%; in assay [6] (setting [10]), 112%. Moreover, the Her2 level in assay [2] was 86% (inactive). Also, the differential viability (reversal) in assay [6] (H69AR cells + 2 uM doxorubicin) is 10.1% (inactive). Also, the inhibition was -2.8% (inactive) in assay [7] and -2.26% (inactive) in assay [8].
Turning to `O=C1CC(N2CCN(c3ccc(Cl)c(Cl)c3)CC2)C(=O)N1` (stereo not given), the viability is 67.5% in assay [1]; 67.5% (inactive) in assay [3]; 76.5% (inactive) in assay [4]; 107% (inactive) in assay [5]; 89.1% in assay [6] (setting [9]); 107% in assay [6] (setting [10]). In addition, the Her2 level in assay [2] is 103% (inactive). Moreover, the differential viability (reversal) in assay [6] (H69AR cells + 2 uM doxorubicin) is 18.3% (inactive). Besides, the inhibition in assay [7] was -2.84% (inactive); in assay [8], 27.7% (inactive).
`COc1cccc(CN(C)CC(=O)NC(=O)NCc2ccco2)c1`: the viability in assay [1] was 106%; in assay [3], 106% (inactive); in assay [4], 92.7% (inactive); in assay [5], 84.7% (inactive); in assay [6] (setting [9]), 79.4%; in assay [6] (setting [10]), 84.7%. In addition, the Her2 level in assay [2] was 100% (inactive). Further, in assay [6] (H69AR cells + 2 uM doxorubicin), the differential viability (reversal) was 5.36% (inactive). The figures for the inhibition in assay [7] and in assay [8] were 0.92% (inactive) and 21.4% (inactive), respectively.
For the compound `O=C(Cn1cccc1)N1CCN(C(c2ccccc2)c2ccccc2)CC1`, the viability in assay [1] was 102%; in assay [3], 102% (inactive); in assay [4] it was 108% (inactive); in assay [5], 91.4% (inactive); in assay [6] (setting [9]), 95.9%; in assay [6] (setting [10]), 91.4%. Also, in assay [2], the Her2 level is 87% (inactive). Besides, the differential viability (reversal) in assay [6] (H69AR cells + 2 uM doxorubicin) is -4.55% (inactive). Moreover, the values for the inhibition in assay [7] and in assay [8] were -6.76% (inactive) and 4.33% (inactive), respectively.
Turning to `COc1ccc(CNC(=O)c2cc(-c3ccc(OC)c(OC)c3)on2)cc1`, the viability in assay [1] was 116%; in assay [3], 116% (inactive); in assay [4], 118% (inactive); in assay [5], 94.4% (inactive); in assay [6] (setting [9]), 85.6%; in assay [6] (setting [10]) it was 94.4%. Further, the Her2 level in assay [2] was 88.5% (inactive). In assay [6] (H69AR cells + 2 uM doxorubicin), the differential viability (reversal) is 8.78% (inactive). Also, the inhibition in assay [7] is -5.95% (inactive); in assay [8], -3.83% (inactive).
For `O=C(NCCCCNC(=O)c1cccnc1)c1cccnc1`, the viability in assay [1] was 95%; in assay [3] it was 95% (inactive); in assay [4], 94.5% (inactive); in assay [5], 105% (inactive); in assay [6] (setting [9]) it was 102%; in assay [6] (setting [10]) it was 105%. The Her2 level in assay [2] is 83% (inactive). Also, the differential viability (reversal) in assay [6] (H69AR cells + 2 uM doxorubicin) is 3.5% (inactive). In addition, the inhibition in assay [7] is -0.52% (inactive); in assay [8] it was 34.9% (active).
Consider `COC(=O)c1ccc(NC(=O)CN2CCN(c3ccc(Cl)cc3)CC2)cc1`, for which the viability in assay [1] is 96.5%; in assay [3] it was 96.5% (inactive); in assay [4] it was 104% (inactive); in assay [5] it was 96.1% (inactive); in assay [6] (setting [9]), 96.6%; in assay [6] (setting [10]), 96.1%. Further, the Her2 level in assay [2] was 100% (inactive). Moreover, the differential viability (reversal) in assay [6] (H69AR cells + 2 uM doxorubicin) is -0.5% (inactive). Moreover, the values for the inhibition in assay [7] and in assay [8] were 0.13% (inactive) and 12.9% (inactive), respectively.
Turning to `CCCCn1cnc2c(cnn2-c2ccc(Cl)cc2)c1=O`, the viability in assay [1] is 94.5%; in assay [3], 94.5% (inactive); in assay [4], 99.4% (inactive); in assay [5] it was 86.1% (inactive); in assay [6] (setting [9]), 87.9%; in assay [6] (setting [10]), 86.1%. Besides, the Her2 level in assay [2] was 87% (inactive). In assay [6] (H69AR cells + 2 uM doxorubicin), the differential viability (reversal) was -1.77% (inactive). The figures for the inhibition in assay [7] and in assay [8] were -3.55% (inactive) and 2.91% (inactive), respectively.
As for `Cc1ccc(N2CCN(C(=S)c3ccc(N(C)C)cc3)CC2)cc1`, the viability is 89.5% in assay [1]; 89.5% (inactive) in assay [3]; 91.8% (inactive) in assay [4]; 82.6% (inactive) in assay [5]; 92.4% in assay [6] (setting [9]); 82.6% in assay [6] (setting [10]). In assay [2], the Her2 level is 82.5% (inactive). In addition, in assay [6] (H69AR cells + 2 uM doxorubicin), the differential viability (reversal) was -9.83% (inactive). For the same compound, the inhibition in assay [7] is -3.92% (inactive); in assay [8] it was -6.19% (inactive).
For the compound `Cc1nnc(C)n1/N=C/c1cccc(Oc2ccccc2)c1`, the viability was 100% in assay [1]; 100% (inactive) in assay [3]; 98% (inactive) in assay [4]; 87.4% (inactive) in assay [5]; 82.6% in assay [6] (setting [9]); 87.4% in assay [6] (setting [10]). Moreover, in assay [2], the Her2 level is 78.5% (inactive). The differential viability (reversal) in assay [6] (H69AR cells + 2 uM doxorubicin) is 4.77% (inactive). Also, the inhibition in assay [7] is -1.97% (inactive); in assay [8] it was 0.16% (inactive).
On to `CCCn1c(SCC(=O)N2CCCc3ccccc32)nnc1-c1ccccn1`, for which the viability is 84.5% in assay [1]; 84.5% (inactive) in assay [3]; 103% (inactive) in assay [4]; 95.1% (inactive) in assay [5]; 93.2% in assay [6] (setting [9]); 95.1% in assay [6] (setting [10]). For the same compound, the Her2 level in assay [2] was 102% (inactive). Also, in assay [6] (H69AR cells + 2 uM doxorubicin), the differential viability (reversal) is 1.95% (inactive). Moreover, the values for the inhibition in assay [7] and in assay [8] were -4.67% (inactive) and 5.16% (inactive), respectively.

These data come from PubChem BioAssay.
